PAX8 reporter = inhibitors of PAX8-driven TPO luciferase reporter, primary screen, RMG-I cells, single concentration; SteadyGlo, 24 h; inhibition, % at 12.6 µM; 360,000 compounds, 1.2% hits;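 active means mean replicate inhibition at least 60% with every replicate also reaching 60%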;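 further: luciferase light reporting Pax8 driven TPO promoter activity; plate controls were median of neutral control wells for no effect and mitoxantrone controls for full effect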
FN deposit inh = inhibitors of fibronectin matrix deposition, primary screen, AH1F cells, Alexa488-fibronectin fluorescence, plate reader; AH1F fibroblasts, overnight; inhibition, % at 12.6 µM; 350,000 compounds, 0.086% hits;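 active means mean inhibition across replicates of 30% or more, regardless of how many single replicates reach that level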;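 further: positive control wells lacked labelled fibronectin entirely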
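Measured by – fluorescence 485/525 nm · System – AH1F fibroblast monolayer, labelled fibronectin deposition · Amount – 10000 cells per well · Buffer or medium – serum-reduced DMEM (2% serum) · Doses – single dose, pinned · Also added – fluorescent fibronectin at 24 nM final · Schedule – 1 h cell attachment, overnight exposure to compound and label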
aSyn UTR inh = MLPCN primary screen, SNCA 5' untranslated region; alpha-synuclein 5'UTR reporter, inhibitor activity; inhibition, % (tested at 7.5 µM); 300,000 compounds, 0.82% hits; in the data active means inhibition above about 60%;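 further: H4 neuroglioblastoma cells stably carrying SNCA 5'UTR luciferase fusion; 0% = DMSO wells and 100% = positive control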
EWS-Fli inh = EWS/Fli-driven NR0B1 reporter inhibitors, primary screen, A673 cells, NR0B1 luciferase, luminescence, MLPCN library; viability-normalised; inhibition, % at 12.6 µM; 350,000 compounds, 0.67% hits;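 active means mean inhibition of at least 50% after viability correction, with every replicate also passing that limit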;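 further: firefly luciferase signal divided by Alamar Blue viability fluorescence both relative to DMSO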
Shn3 3UTR inh = reduction of Shn3 3'UTR firefly luciferase signal, primary screen, Schnurri-3 inhibitor project, cell-based, Clone20 osteoblasts, set 2 | 360,000 compounds, 0.52% hits | Clone20 osteoblast Shn3 3'UTR firefly luciferase, 24 h | AID 588674, 2011 | inhibition, % at 12.5 µM;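 active means mean inhibition of at least 75% with every replicate also reaching 75%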;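 further: 0% = median of neutral control wells and 100% = pilot-screen positive control compound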
LMP1 NFkB inh = EBV LMP1-driven NF-kappaB luciferase reporter inhibitors, primary screen, cell-based, luminescence, single point. inhibition, % at 12.5 µM. AID 504558, 2011. 350,000 compounds, 0.69% hits. LMP1-induced NF-kappaB luciferase reporter cells; in the data active means inhibition above about 41%;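 further: 0% = neutral control wells and 100% = reference inhibitor control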
Active calls of the source: *. Hits are enriched below; roughly 2.1% of the tested compounds scored in any of these assays.

For CC(C)(C)c1cc(C(c2cccnc2)N2CCN(CCO)CC2)cc(C(C)(C)C)c1O (stereo unspecified) the results were aSyn UTR inh -8, EWS-Fli inh 46, Shn3 3UTR inh 97* and LMP1 NFkB inh -4.
Screening CCCCCCCCCC(=O)N/N=C(\C)c1cccnc1 returned PAX8 reporter 4, FN deposit inh -6, aSyn UTR inh -19, Shn3 3UTR inh -3 and LMP1 NFkB inh 0.
`O=C(CN1C(=O)c2ccccc2C1=O)NNC1=NS(=O)(=O)c2ccccc21` gave PAX8 reporter -5, FN deposit inh 7, aSyn UTR inh 22, EWS-Fli inh -2, Shn3 3UTR inh 4 and LMP1 NFkB inh 42*.
Screening C[C@@H]1CN([C@@H](C)CO)S(=O)(=O)c2ccc(C#CC3CC3)cc2O[C@@H]1CN(C)Cc1cncnc1 returned EWS-Fli inh -4.
For CCC(=O)Nc1ccc2c(c1)C(=O)N(C)C[C@H](OC)[C@@H](C)CN(C(=O)CC)[C@@H](C)CO2 the results were FN deposit inh 9 and EWS-Fli inh 2.
Screening C[C@@H]1CCCCO[C@H](CN(C)Cc2ccccc2)[C@@H](C)CN([C@H](C)CO)C(=O)c2cc(NC(=O)c3ccccc3)ccc2O1 returned PAX8 reporter 1, FN deposit inh 7, EWS-Fli inh 13, Shn3 3UTR inh 90* and LMP1 NFkB inh -1.
For COc1cccc(-c2nc(CS(=O)(=O)CC(=O)NCCCN3CC(C)CC(C)C3)c(C)o2)c1 (stereo unspecified) the results were PAX8 reporter 118*, FN deposit inh 22, aSyn UTR inh 13, EWS-Fli inh 0, Shn3 3UTR inh -20 and LMP1 NFkB inh 5.
For CC(NC(=O)C12CC3CC(CC(C3)C1)C2)C(=O)NN=Cc1ccc([N+](=O)[O-])o1 (stereo unspecified) the results were PAX8 reporter -1, FN deposit inh -3, EWS-Fli inh 13, Shn3 3UTR inh 17 and LMP1 NFkB inh -27.
For CCn1c2ccccc2c2cc(/C=N/NC(=O)c3cccc(C)c3)ccc21 the results were aSyn UTR inh -14, Shn3 3UTR inh 1 and LMP1 NFkB inh 88*.
Screening CC(=NNC(=S)Nc1cccc(Cl)c1)c1ccccn1 returned PAX8 reporter 46, FN deposit inh 6, EWS-Fli inh 13, Shn3 3UTR inh 84 and LMP1 NFkB inh 52*.
For COCC(=O)N1[C@@H](CO)[C@@H](c2ccccc2)C12CN(Cc1ccccc1)C2 the results were PAX8 reporter -12 and EWS-Fli inh -6.
`CCOC(=O)CSc1nnc(-c2c[nH]c3ccccc23)n1CC` gave PAX8 reporter -3, FN deposit inh 3, aSyn UTR inh -6, EWS-Fli inh 10, Shn3 3UTR inh 7 and LMP1 NFkB inh 9.
For COC(=O)c1cc(=O)nc2sccn12 the results were PAX8 reporter 8, FN deposit inh 5, aSyn UTR inh 3, Shn3 3UTR inh -16 and LMP1 NFkB inh -8.
`CCc1c(C)[nH]n(-c2nc(-c3ccccc3)cs2)c1=O` gave PAX8 reporter -40, aSyn UTR inh -21, EWS-Fli inh -17, Shn3 3UTR inh -18 and LMP1 NFkB inh 9.
CNC[C@H]1Oc2ccc(NC(=O)NC(C)C)cc2C(=O)N(C)C[C@H]1C was read as FN deposit inh 2.
Screening Cc1ccc(-c2csc3nc4c5ccccc5c(NCCCN(C)C)nn4c(=O)c23)cc1 returned PAX8 reporter 20, FN deposit inh 14, aSyn UTR inh 116*, EWS-Fli inh 25, Shn3 3UTR inh 25 and LMP1 NFkB inh -35.
`COc1ccc(Nc2cc(C)nc(NCc3ccccc3)n2)cc1` gave PAX8 reporter 8, FN deposit inh 12, aSyn UTR inh -10, EWS-Fli inh 16, Shn3 3UTR inh 89* and LMP1 NFkB inh 8.
CC(Sc1nc2ccccc2c(=O)n1C)C(=O)Nc1ccc2c(c1)OCCO2 (stereo unspecified) was read as PAX8 reporter 12, FN deposit inh 4, EWS-Fli inh 12, Shn3 3UTR inh 86* and LMP1 NFkB inh 8.
`COc1cccc(C(=O)N2C[C@@H]3[C@H](c4ccccc42)[C@@H](CO)N3C(=O)c2ccccc2)c1` gave PAX8 reporter 22 and EWS-Fli inh -7.
Screening CC(C)c1cn(CC[C@@H]2CC[C@@H](NC(=O)C3CC3)[C@@H](CO)O2)nn1 returned PAX8 reporter -1, FN deposit inh -7 and EWS-Fli inh -6.
`COc1cc(/C=N/NC(=O)c2ccc(CN3C(=O)c4cccc5cccc3c45)cc2)cc(OC)c1O` gave PAX8 reporter 98*, FN deposit inh 7, aSyn UTR inh 14, EWS-Fli inh 5, Shn3 3UTR inh 8 and LMP1 NFkB inh 11.
`O=C1/C(=C/c2ccccc2)SC(=S)N1CC(=O)N1CCCCC1c1cccnc1` (stereo unspecified) gave PAX8 reporter 90*, FN deposit inh 10, aSyn UTR inh -30, Shn3 3UTR inh 16 and LMP1 NFkB inh 14.
For CCCC#Cc1ccc2c(c1)O[C@H](CN(C)C(=O)COC)[C@@H](C)CN([C@@H](C)CO)S2(=O)=O the results were FN deposit inh -2 and EWS-Fli inh 2.
`CC(C)CC#Cc1ccc2c(c1)O[C@@H](CN(C)S(=O)(=O)c1ccc(F)cc1)[C@H](C)CN([C@H](C)CO)S2(=O)=O` gave PAX8 reporter 67*, FN deposit inh -5 and EWS-Fli inh 24.
For O=[N+]([O-])c1ccc(O)c2ncccc12 the results were PAX8 reporter 25, FN deposit inh -13, aSyn UTR inh 72*, EWS-Fli inh 40, Shn3 3UTR inh 57 and LMP1 NFkB inh 33.
C[C@@H]1CCCCO[C@H](CN(C)Cc2ccccc2)[C@H](C)CN([C@@H](C)CO)C(=O)c2cc(NC(=O)c3ccccc3)ccc2O1 was read as PAX8 reporter -24, FN deposit inh 6 and EWS-Fli inh 4.
For COc1cc(OC)cc(C(=O)Oc2c(CN3CCOCC3)cc(Cl)c3cccnc23)c1 the results were PAX8 reporter -11, FN deposit inh -3, aSyn UTR inh 92*, EWS-Fli inh 4, Shn3 3UTR inh 1 and LMP1 NFkB inh 1.

Screening results from PubChem BioAssay.
